Rin1 Abl inh: human Rin1-Abl interaction inhibition. P00519+Q13671. TR-FRET Rin1/Abl binding, biochemical. inhibition, % at 7.35 µM. 0.4% of 360,000 active. AID 588664; in the data active = inhibition above about 5%, passing the limit was not always enough
Rpn11 inh: blocks the human proteasome subunit Rpn11; AID 588493; 0.59% of 360,000 active; human 26S proteasome, Ub4-pepOG fluorescence polarization; 20S core pre-blocked with epoxomicin; inhibition, % at 20 µM;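 active = inhibition at 20 µM, scaled to each plate's controls, above about 33%, limit read from the data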
Target sequence (O00487 whole entry, looked up): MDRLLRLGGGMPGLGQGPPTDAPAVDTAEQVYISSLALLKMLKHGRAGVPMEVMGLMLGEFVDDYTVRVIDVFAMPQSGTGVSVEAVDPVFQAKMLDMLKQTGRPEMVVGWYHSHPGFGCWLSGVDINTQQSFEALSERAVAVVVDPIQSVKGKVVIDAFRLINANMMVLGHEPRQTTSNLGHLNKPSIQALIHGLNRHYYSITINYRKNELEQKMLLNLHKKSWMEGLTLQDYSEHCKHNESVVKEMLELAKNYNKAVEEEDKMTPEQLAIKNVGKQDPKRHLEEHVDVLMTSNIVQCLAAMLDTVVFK
NadD inh: blocks S. aureus nicotinate mononucleotide adenylyltransferase; 0.78% of 360,000 active; inhibition, % at 20 µM; purified NadD enzyme, colorimetric absorbance read-out; in the data active = inhibition above about 26%
Xi reactivation: activators of X-chromosome reactivation in mouse fibroblasts. XiGFP mouse fibroblasts, % GFP-positive cells imaging, 3 d; cells co-treated with 5-aza-dC sensitizer; scaled so ellipticine positive control = 100%. activation, % at 7.58 µM. 0.055% of 360,000 active;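 active = mean normalized replicate activation at least 10% and every replicate at or above 10%; inconclusive = only one of the two criteria met; inactive = mean below 10% and not all replicates reach 10%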
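Material: SV40-immortalized XiGFP fibroblast cells, line 68-5-11 | Buffer or medium: DMEM containing 5-aza-dC | Dosing: One concentration, pinned | Times: 3 d treatment, 15 min room-temperature fixation | Controls: Ellipticine 6 µM positive control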
ABHD5-PLIN5 inh: ABHD5-PLIN5 protein interaction inhibition. Q00G26+Q8WTS1. Split G. princeps luciferase complementation, luminescence, 4 h. inhibition, % at 4 µM. 0.78% of 360,000 active. AID 602281;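 active = inhibition above the mean inhibition across every tested compound plus 3 SD, cut at about 22% in these data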
A number is an active result; – = inactive; ? = inconclusive; · = no result given. Shown are actives, neighbours in structure and some others; about 1.9% of the full set was active somewhere.

SMILES	Rin1 Abl inh	Rpn11 inh	NadD inh	Xi reactivation	ABHD5-PLIN5 inh
C[C@@H]1CN([C@H](C)CO)C(=O)c2cccc(NS(=O)(=O)c3ccc(Cl)cc3)c2O[C@H]1CN(C)C(=O)Nc1ccc(F)cc1	·	·	·	–	·
O=C(/C=C/c1cn(CC(O)CN2CCCCC2)c2ccccc12)c1ccccc1 (stereo not drawn)	–	42.1	–	–	–
Cc1ccc2c(c1)c(/C=C/c1cc[n+](C)cc1)c(C)n2C	–	·	–	106	–
C#CCOCCOCCOCCNc1nc(N2CCN(C(=O)[C@H](Cc3ccc(O)cc3)n3cc([C@@H](N)C(C)CC)nn3)CC2)nc(N2CCN(C(=O)[C@H](Cc3cc4ccccc4[nH]3)n3cc([C@@H](N)C(C)CC)nn3)CC2)n1 (stereo partly drawn)	–	–	34	·	25
Cc1cc(C=C2C(=O)c3ccccc3C2=O)c(C)n1-c1ccccc1	–	–	–	·	–
O=C1c2cc(Br)ccc2N(Cc2ccc(Br)cc2)S(=O)(=O)C1c1cc(Cl)c(Cl)cc1[N+](=O)[O-] (stereo not drawn)	–	–	32	·	–
C[C@H]1CCCCO[C@@H](CN(C)Cc2ccc(C(=O)Nc3ccccc3N)cc2)[C@@H](C)CN([C@@H](C)CO)C(=O)c2cc(N(C)C)ccc2O1	·	·	·	–	·
Cc1c(Nc2cc(Cl)c3nonc3c2[N+](=O)[O-])c(=O)n(-c2ccccc2)n1C	–	–	–	19	–
CCCCCCc1cc2cc(C(=O)NCc3ccccc3)c(=N)oc2cc1O	–	·	31	·	–
CN(C)S(=O)(=O)c1ccc(-c2csc(N/N=C/c3ccc(O)cc3)n2)cc1	–	–	38	–	–
CC(=O)N(c1ccc2oc(=O)sc2c1)S(=O)(=O)c1ccccc1	–	–	–	·	–
COc1ccc(-c2cc(C(=O)Nc3nc4c(C)cccc4s3)c3ccccc3n2)cc1OC	–	–	–	·	–
CN1CCN(C(=S)NC(=O)c2ccc(C(C)(C)C)cc2)CC1	–	–	–	–	–
COc1cc(NC(=O)C/C(C)=N/NC(=O)Cc2ccccc2)c(OC)cc1Cl	–	–	–	–	–
C=Cc1cnc([N+](=O)[O-])n1C	–	–	–	88.3	–
CN1CCc2c(sc(NC(=O)c3ccc(S(=O)(=O)N4CCOCC4)cc3)c2C(N)=O)C1	–	75	–	·	–
COc1cccc(C(=O)/C=C/c2ccc(SC)cc2)c1	–	–	–	·	23
COc1ccc(NC(=O)CN2C(=O)/C(=C3\SC(=S)N(CCC(=O)O)C3=O)c3ccccc32)cc1	–	–	51	·	–
COc1ccc(S(=O)(=O)N(C)C[C@H]2Oc3ccc(NS(=O)(=O)c4ccc(C)cc4)cc3C(=O)N([C@@H](C)CO)C[C@H]2C)cc1	·	·	·	–	·
CCOC(=O)C1=C(C)N=c2s/c(=C/c3ccc(OCC(=O)O)cc3)c(=O)n2C1c1ccc(SC)cc1 (stereo not drawn)	–	–	–	·	–
C=C1CC(COc2ccc3c(C)c(Cl)c(=O)oc3c2)(c2ccccc2)OC1=O (stereo not drawn)	–	–	–	–	62
C[C@@H]1CN([C@H](C)CO)C(=O)c2c(c3ccccc3n2C)-c2ccccc2CO[C@H]1CN(C)Cc1cccnc1	·	·	·	–	·
COc1ccc(OC)c(NC(=O)CS(=O)(=O)Cc2ccccc2)c1	–	–	–	–	–
COc1ccc(NC(=O)N(C)C[C@H]2OCCCC[C@H](C)Oc3ccc(NC(=O)CCC(F)(F)F)cc3C(=O)N([C@H](C)CO)C[C@@H]2C)cc1	·	·	·	–	·
COC(=O)c1ccc(/C=C/C(=O)c2cccc(OC)c2)cc1	–	–	–	–	–
SMILES	Rin1 Abl inh	Rpn11 inh	NadD inh	Xi reactivation	ABHD5-PLIN5 inh
COc1ccc(CCn2c(C)cc(C(=O)CN3C(=O)C(=O)N(Cc4ccco4)C3=O)c2C)cc1	–	–	–	34.3	–
O=C(N[C@H]1CC[C@@H](CCn2cc(-c3ccccn3)nn2)O[C@H]1CO)c1cccnc1	·	·	·	–	·
Cc1ccc(CN2CCN(C(=O)C3CCCO3)CC2)cc1 (stereo not drawn)	–	–	–	·	–
CCC1=NN2C(=N)/C(=C\c3ccc(OCCOc4ccccc4OC)cc3)C(=O)N=C2S1	–	–	25	–	–
O=C1CSC(c2cn(-c3ccccc3)nc2-c2cc3ccccc3oc2=O)N1Cc1ccccc1 (stereo not drawn)	–	–	–	·	–
COc1ccc2c3c(n(C)c2c1)[C@H](CO)N(C(=O)Nc1ccc(F)cc1)CC31CN(C(=O)NC(C)C)C1	·	·	·	–	·
CS(=O)(=O)c1ncc(Cl)c(C(=O)Nc2ccc(N3CCOCC3)cc2)n1	–	–	–	·	60
Cc1coc2c1C(=O)C(=O)c1c-2ccc2c1CCCC2(C)C	–	–	33	·	–
CNC[C@H]1Oc2c(NS(C)(=O)=O)cccc2C(=O)N(C)C[C@H]1C	·	·	·	–	·
O=C(Nc1csc([N+](=O)[O-])c1)Nc1ccccc1Cl	–	–	–	–	–
CN(C)c1ccc([C@@H]2[C@@H]([N+](=O)[O-])[C@H]3C=Cc4ccccc4N3[C@H]2C(=O)c2ccc(Cl)cc2)cc1	–	69	–	–	–
CCn1cc(C(=O)O)c(=O)c2cc(F)c(N3CCN(C(=S)NC(=O)c4ccc(F)cc4)CC3)cc21	–	–	–	–	–
CCC(CC)C1=NN2C(=N)/C(=C\c3cc(C)n(-c4cccc(C)c4)c3C)C(=O)N=C2S1	–	–	41	–	–
CCOC(=O)Nc1ccc(Oc2ccccc2)cc1	–	–	–	·	–
O=C(CC1C(=O)NCCN1Cc1ccoc1)NCCCn1ncc2ccccc21 (stereo not drawn)	–	–	–	–	33
CC(=O)c1ccc(C(=O)Nc2sc3c(c2C(N)=O)CCN(Cc2ccccc2)C3)cc1	–	·	–	39	–
Cc1cc(C(=O)NCc2ccco2)c2ccccc2n1	–	–	–	–	–
NCCNC(=O)Cc1cccc(NC(=O)Cc2ccc(Nc3ncnc4c3ncn4[C@@H]3O[C@H](CO)[C@@H](O)[C@H]3O)cc2)c1	17	–	–	–	–
CC(=O)c1ccc(NC(=O)CN2C(=O)/C(=C/C(C)=C/c3ccccc3)SC2=S)cc1	–	–	31	–	–
CN(/N=C/c1ccc(O)cc1O)c1nc(-c2ccccc2)cc(-c2ccccc2)n1	–	–	33.4	–	–
Cc1ccc2[nH]c(C)c(/C=C/c3cc[n+](C)cc3)c2c1	–	·	–	45	–
O=C1NN(c2cccc(Br)c2)C(=O)/C1=C/c1ccc(-c2cc([N+](=O)[O-])ccc2O)o1	–	–	70.0	·	–
O=C(OCC(=O)N1CCN(C(=O)c2ccco2)CC1)c1cc(-c2ccco2)nc2ccccc12	–	–	44	·	24
O=C(Nc1ccc(Cl)cc1)N[C@@H]1CC[C@@H](CCn2cc(-c3ccccc3F)nn2)O[C@H]1CO	·	·	·	–	·
COc1ccccc1/C=N/NC(=O)c1cccc2ccccc12	–	–	–	–	–
Cc1ccc2nc(/C(C#N)=C\c3ccc(N4CCCCC4)c([N+](=O)[O-])c3)[nH]c2c1	–	–	39	·	–
CC(C)C(=O)Nc1ccc(NC(=S)NC(=O)c2cc3ccccc3o2)cc1	–	–	–	–	–

Source: PubChem BioAssay
